From PMC7422904 (Translational Vision Science & Technology, 2020)

Key:
[1] = tested on: ocular hypertensive rat eyes; format: in vivo, Wistar rats; settings: ocular hypertensive rats, single drop, Bimatoprost 8.8 µg/eye, N = 6
How it was run: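 Male Wistar rats (7–10 weeks) under i.p. ketamine/xylazine (90:10 mg/kg) plus topical 0.5% proxymetacaine. Right eye received 30 µL HA (10 mg/mL) intracamerally near the limbus, weekly for 3 weeks. Dosing (one 20 µL drop) began once IOP was raised. Groups: saline, test compound, bimatoprost, combination, normotensive saline; N = 6. IOP: TonoPen Vet on unsedated rats, mean of four readings.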

[2] = tested on: chicken chorioallantoic membranes; assay: Hen's egg test in chorioallantoic membrane
How it was run: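 Fertilized hen eggs incubated 10 days at 37 ± 1°C and 60 ± 1% relative humidity. Shell opened and inner membranes removed. Test compound (40, 80, 160, 320 µg) applied to the CAM and watched for 300 s. Controls: 0.9% NaCl (negative) and 0.1 M NaOH (positive); N = 10. Onset times of hemorrhage, lysis and coagulation were weighted 5, 7 and 9 in the OII equation.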

| Compound | ability to reduce IOP (in words) [1] | irritancy classification in words (HET-CAM) ([2]; PnPP-19 at all concentrations tested, NaOH at 0.1 M, 300 seconds) | OII ± SEM (ocular irritation index) ([2]; positive control 0.1 M, observed 300 seconds, N = 10) |
| --- | --- | --- | --- |
| CCNC(=O)CCC/C=C\C[C@@H]1[C@@H](/C=C/[C@@H](O)CCc2ccccc2)[C@H](O)C[C@@H]1O [Bimatoprost] | not able to reduce IOP |  |  |
| [Na+].[OH-] [0.1 M NaOH, sodium hydroxide] |  | severely irritating | 20.11± 0.32 |
